Results gathered from unrelated publications.
Compare with care: the assays were run in different laboratories.
SIGMAR1: Sigma non-opioid intracellular receptor 1 (SIGMAR1, Homo sapiens, UniProt Q99720)
Nectin-4: Nectin-4 (Homo sapiens, UniProt Q96NY8)
PFF0160c: Dihydroorotate dehydrogenase (quinone), mitochondrial (PFF0160c, Plasmodium falciparum, UniProt Q08210)

Cc1nccn1CC1CCc2c(c3ccccc3n2C)C1=O (centres unmarked)  Ki (SIGMAR1; ligand displacement; radioligand): 6.51 µM
CCCC[C@@H]1NC(=O)[C@H](Cc2ccc(O)cc2)NC(=O)[C@@H]2CCCN2C(=O)[C@H](CC(=O)O)NC(=O)[C@H](C)NC(=O)[C@H](Cc2ccccc2)NC(=O)[C@@H]2CSCCC(=O)N3CN(CN(C3)C(=O)CCSC[C@H](NC(C)=O)C(=O)N[C@@H](CC(C)(C)C)C(=O)N3CCC[C@H]3C(=O)N[C@@H](CCC(=O)O)C(=O)N[C@H](CCCCNC(=O)CCc3cn(CCOCCOCCOCCOCCOCCC(=O)N[C@H]4CSCCC(=O)N5CN6CN(C5)C(=O)CCSC[C@H](NC(=O)[C@@H](CC(=O)O)NC(=O)[C@H](Cc5cccc7ccccc57)NC(=O)[C@@H]5CCCN5C4=O)C(=O)N[C@@H](CCSC)C(=O)N[C@@H](CCCCNC(=N)N)C(=O)N[C@@H](CC(=O)O)C(=O)N[C@@H](Cc4c[nH]c5ccccc45)C(=O)N[C@@H](CO)C(=O)N[C@@H]([C@@H](C)O)C(=O)N4CCC[C@H]4C(=O)N4C[C@H](O)C[C@H]4C(=O)N[C@@H](Cc4c[nH]c5ccccc45)C(=O)N[C@H](C(N)=O)CSCCC6=O)nn3)C(=O)N3CCC[C@H]3C(=O)N[C@@H](Cc3ccc(O)cc3)C(=O)N2)C(=O)CCSCCNC1=O  Kd (Nectin-4; binding; SPR): 0.0016 µM
C/C(=C\[N+](=O)[O-])c1ccccc1  Kd (nerA (Agrobacterium radiobacter, UniProt O31246); binding; absorbance): 730 µM
COc1nc(NCC(C)C)nc(Oc2ccc(=O)n(Cc3ccccc3)n2)n1  IC50 (PFF0160c; enzyme activity; inhibitor; absorbance): 0.124 µM
CCCC[C@@H]1NC(=O)[C@H](Cc2ccc(O)cc2)NC(=O)[C@@H]2CCCN2C(=O)[C@H](CC(=O)O)NC(=O)[C@H](C)NC(=O)[C@H](Cc2ccccc2)NC(=O)[C@@H]2CSCCC(=O)N3CN(CN(C3)C(=O)CCSC[C@@H](C(=O)N[C@@H](C)C(N)=O)NC1=O)C(=O)CCSC[C@H](NC(C)=O)C(=O)N[C@@H](CC(C)(C)C)C(=O)N1CCC[C@H]1C(=O)N[C@@H](CCC(=O)O)C(=O)N[C@H](CCCCNC(=O)CCc1cn(CCOCCOCCOCCOCCOCCC(=O)NCCCC[C@H]3NC(=O)[C@H](Cc4cccc5ccccc45)NC(=O)[C@@H]4CCCN4C(=O)CCSCCC(=O)N4CN5CN(C4)C(=O)CCSC[C@H](NC3=O)C(=O)N[C@@H](CCSC)C(=O)N[C@@H](CCCCNC(=N)N)C(=O)N[C@@H](CC(=O)O)C(=O)N[C@@H](Cc3c[nH]c4ccccc34)C(=O)N[C@@H](CO)C(=O)N[C@@H]([C@@H](C)O)C(=O)N3CCC[C@H]3C(=O)N3C[C@H](O)C[C@H]3C(=O)N[C@@H](Cc3c[nH]c4ccccc34)C(=O)N[C@H](C(N)=O)CSCCC5=O)nn1)C(=O)N1CCC[C@H]1C(=O)N[C@@H](Cc1ccc(O)cc1)C(=O)N2  Kd (Nectin-4; binding; SPR): 0.0022 µM
COC(=O)C1(c2ccc(C)cc2)CC1CN1CCC(O)(c2ccccc2)CC1 (centres unmarked)  Ki (SIGMAR1; ligand displacement; radioligand): 0.0187 µM
Cc1cc(NC(=O)c2cc(S(=O)(=O)N3CCCCC3)ccc2C)no1  IC50 (PFF0160c; enzyme activity; inhibitor; absorbance): 1.7 µM
COc1cc2c(cc1OC)CN(CCc1ccc(NC(=O)c3cc(OC)c(OC)cc3NC(=O)c3cnc4ccccc4c3)cc1)CC2  Ki (SIGMAR1; ligand displacement; radioligand): 0.472 µM
O=C(CNCC1CCCCC1)Nc1cc(C(F)(F)F)ccc1Cl  IC50 (Dihydroorotate dehydrogenase (quinone), mitochondrial (PFF0160c, Plasmodium falciparum, UniProt Q08210, E182D); enzyme activity; inhibitor; absorbance): 8.39 µM
CN(C)CCC(c1ccc(Cl)cc1)c1ccccn1 (centres unmarked)  Ki (SIGMAR1; ligand displacement; radioligand): 1.31 µM
CCCC[C@@H]1NC(=O)[C@H](Cc2ccc(O)cc2)NC(=O)[C@@H]2CCCN2C(=O)[C@H](CC(=O)O)NC(=O)[C@H](C)NC(=O)[C@H](Cc2ccccc2)NC(=O)[C@@H]2CSCCC(=O)N3CN(CN(C3)C(=O)CCSC[C@@H](C(=O)N[C@@H](CNC(=O)CCc3cn(CCOCCOCCOCCN(CCOCCOCCOCCC(=O)N[C@H]4CSCCC(=O)N5CN6CN(C5)C(=O)CCSC[C@H](NC(=O)[C@@H](CC(=O)O)NC(=O)[C@H](Cc5cccc7ccccc57)NC(=O)[C@@H]5CCCN5C4=O)C(=O)N[C@@H](CCSC)C(=O)N[C@@H](CCCCNC(=N)N)C(=O)N[C@@H](CC(=O)O)C(=O)N[C@@H](Cc4c[nH]c5ccccc45)C(=O)N[C@@H](CO)C(=O)N[C@@H]([C@@H](C)O)C(=O)N4CCC[C@H]4C(=O)N4C[C@H](O)C[C@H]4C(=O)N[C@@H](Cc4c[nH]c5ccccc45)C(=O)N[C@H](C(N)=O)CSCCC6=O)CCOCCOCCOCCn4cc(CCC(=O)NC[C@H](NC(=O)[C@@H]5CSCCC(=O)N6CN7CN(C6)C(=O)CCSC[C@H](NC(=O)[C@H](Cc6ccc(O)cc6)NC(=O)[C@@H]6CCCN6C(=O)[C@@H](C)NC(=O)[C@H](CCC(=O)O)NC(=O)[C@@H]6CCCN6C(=O)[C@H](CC(C)(C)C)NC(=O)[C@@H](NC(C)=O)CSCCC7=O)C(=O)N[C@@H](Cc6ccccc6)C(=O)N[C@@H](C)C(=O)N[C@@H](CC(=O)O)C(=O)N6CCC[C@H]6C(=O)N[C@@H](Cc6ccc(O)cc6)C(=O)N[C@@H](CCCC)C(=O)N5)C(N)=O)nn4)nn3)C(N)=O)NC1=O)C(=O)CCSC[C@H](NC(C)=O)C(=O)N[C@@H](CC(C)(C)C)C(=O)N1CCC[C@H]1C(=O)N[C@@H](CCC(=O)O)C(=O)N[C@H](C)C(=O)N1CCC[C@H]1C(=O)N[C@@H](Cc1ccc(O)cc1)C(=O)N2  Kd (Nectin-4; binding; SPR): 0.0037 µM
CCCCN(C)CC#Cc1ccc2[nH]c(C)c(Cl)c(=O)c2c1  IC50 (PFF0160c; enzyme activity; inhibitor; absorbance): 4.55 µM
CCCC[C@@H]1NC(=O)[C@H](Cc2ccc(O)cc2)NC(=O)[C@@H]2CCCN2C(=O)[C@H](CC(=O)O)NC(=O)[C@H](C)NC(=O)[C@H](Cc2ccccc2)NC(=O)[C@@H]2CSCCC(=O)N3CN(CN(C3)C(=O)CCSCCC(=O)N[C@@H](CC(C)(C)C)C(=O)N3CCC[C@H]3C(=O)N[C@@H](CCC(=O)O)C(=O)N[C@H](CCCCNC(=O)CCc3cn(CCOCCOCCOCCN(CCOCCOCCOCCC(=O)N[C@H]4CSCCC(=O)N5CN6CN(C5)C(=O)CCSC[C@H](NC(=O)[C@@H](CC(=O)O)NC(=O)[C@H](Cc5cccc7ccccc57)NC(=O)[C@@H]5CCCN5C4=O)C(=O)N[C@@H](CCSC)C(=O)N[C@@H](CCCCNC(=N)N)C(=O)N[C@@H](CC(=O)O)C(=O)N[C@@H](Cc4c[nH]c5ccccc45)C(=O)N[C@@H](CO)C(=O)N[C@@H]([C@@H](C)O)C(=O)N4CCC[C@H]4C(=O)N4C[C@H](O)C[C@H]4C(=O)N[C@@H](Cc4c[nH]c5ccccc45)C(=O)N[C@H](C(N)=O)CSCCC6=O)CCOCCOCCOCCn4cc(CCC(=O)NCCCC[C@H]5NC(=O)[C@H](CCC(=O)O)NC(=O)[C@@H]6CCCN6C(=O)[C@H](CC(C)(C)C)NC(=O)CCSCCC(=O)N6CN7CN(C6)C(=O)CCSC[C@H](NC(=O)[C@H](Cc6ccc(O)cc6)NC(=O)[C@@H]6CCCN6C5=O)C(=O)N[C@@H](Cc5ccccc5)C(=O)N[C@@H](C)C(=O)N[C@@H](CC(=O)O)C(=O)N5CCC[C@H]5C(=O)N[C@@H](Cc5ccc(O)cc5)C(=O)N[C@@H](CCCC)C(=O)NCCSCCC7=O)nn4)nn3)C(=O)N3CCC[C@H]3C(=O)N[C@@H](Cc3ccc(O)cc3)C(=O)N2)C(=O)CCSCCNC1=O  Kd (Nectin-4; binding; SPR): 0.004 µM
N[C@@H](C[C@]1(C(=O)O)C[C@H]2OC[C@@H](O)[C@@H](O)[C@H]2O1)C(=O)O  Ki (Glutamate receptor ionotropic, kainate 2 (Grik2, Rattus norvegicus, UniProt P42260, A518T/Y443F); ligand displacement; radioligand): 0.972 µM
Cc1cc(Nc2ccc3c(c2)CCC3)n2ncnc2n1  IC50 (PFF0160c; enzyme activity; inhibitor; absorbance): 0.695 µM
CCCC[C@@H]1NC(=O)[C@H](Cc2ccc(O)cc2)NC(=O)[C@@H]2CCCN2C(=O)[C@H](CC(=O)O)NC(=O)[C@H](C)NC(=O)[C@H](Cc2ccccc2)NC(=O)[C@@H]2CSCCC(=O)N3CN(CN(C3)C(=O)CCSC[C@@H](C(N)=O)NC1=O)C(=O)CCSCCC(=O)N[C@@H](CC(C)(C)C)C(=O)N1CCC[C@H]1C(=O)N[C@@H](CCC(=O)O)C(=O)N[C@H](CCCCNC(=O)CCc1cn(CCOCCOCCOCCN(CCOCCOCCOCCC(=O)N[C@H]3CSCCC(=O)N4CN5CN(C4)C(=O)CCSC[C@H](NC(=O)[C@@H](CC(=O)O)NC(=O)[C@H](Cc4cccc6ccccc46)NC(=O)[C@@H]4CCCN4C3=O)C(=O)N[C@@H](CCSC)C(=O)N[C@@H](CCCCNC(=N)N)C(=O)N[C@@H](CC(=O)O)C(=O)N[C@@H](Cc3c[nH]c4ccccc34)C(=O)N[C@@H](CO)C(=O)N[C@@H]([C@@H](C)O)C(=O)N3CCC[C@H]3C(=O)N3C[C@H](O)C[C@H]3C(=O)N[C@@H](Cc3c[nH]c4ccccc34)C(=O)N[C@H](C(N)=O)CSCCC5=O)CCOCCOCCOCCn3cc(CCC(=O)NCCCC[C@H]4NC(=O)[C@H](CCC(=O)O)NC(=O)[C@@H]5CCCN5C(=O)[C@H](CC(C)(C)C)NC(=O)CCSCCC(=O)N5CN6CN(C5)C(=O)CCSC[C@H](NC(=O)[C@H](Cc5ccc(O)cc5)NC(=O)[C@@H]5CCCN5C4=O)C(=O)N[C@@H](Cc4ccccc4)C(=O)N[C@@H](C)C(=O)N[C@@H](CC(=O)O)C(=O)N4CCC[C@H]4C(=O)N[C@@H](Cc4ccc(O)cc4)C(=O)N[C@@H](CCCC)C(=O)N[C@H](C(N)=O)CSCCC6=O)nn3)nn1)C(=O)N1CCC[C@H]1C(=O)N[C@@H](Cc1ccc(O)cc1)C(=O)N2  Kd (Nectin-4; binding; SPR): 0.0023 µM
CN1CCN(C2=Nc3cc(Cl)ccc3Nc3ccccc32)CC1  Ki (SIGMAR1; ligand displacement; radioligand): > 10 µM
